Key:
Assay type in all cases: ADME
[1] = Maximum optimal dose expressed as OD max X 10e-(2/3) mg
Procedure, shortened: (§1)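 Type I difference spectra recorded at 350–500 nm in washed liver microsomes from fed, untreated 180–250 g male CD rats, 3 mg protein/mL in 0.15 M KCl-0.05 M Tris. Split-beam cuvettes were warmed to 37 °C for 5 min, then substrate added stepwise to the sample side and buffer to the reference. Ks came from double-reciprocal plots of the 390–420 nm absorbance difference. Triplicate determinations.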

[2] = Spectral dissociation constant of the compound.; settings: read-out: Ks; procedure, shortened: as §1
[3] = Vmax value in N-demethylation.
Procedure, shortened: (§2)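 Male CD rat hepatic microsomes (1 mg protein/mL) in 0.15 M KCl-0.05 M Tris with 5 mM MgCl2 and an NADPH-generating system (0.33 mM NADP, 5.5 mM glucose 6-phosphate, 0.67 U/mL G6PDH). Incubated in air for 10 min at 37 °C. Formaldehyde measured colorimetrically with acetylacetone at 412 nm, correcting for substrate-free blanks. Km and Vmax taken from triplicates at 11 substrate concentrations.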

[4] = Michaelis constant in O-dealkylation.
Procedure, shortened: (§3)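 Octyl[6-3H]morphine N- and O-dealkylation assayed radiometrically in rat liver microsomes (1 mg protein/mL). Triplicate 20-min incubations used eight substrate concentrations from 0.1 to 1.0 mM. Reactions were stopped with acetone and extracted, then metabolites were located by UV, scraped and counted by scintillation. Km and Vmax came from Lineweaver-Burk plots, averaged over three separate studies.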

[5] = Michaelis constant in N-demethylation.; procedure, shortened: as §2
[6] = Vmax value in O-dealkylation.; procedure, shortened: as §3
[7] = Spectral dissociation constant of the compound; ND = no detectable binding spectra.; procedure, shortened: as §1
[8] = Rate of ethylmorphine N-demethylase in the presence of various concentrations (uM) at 0 uM concentration.
Procedure, shortened: (§4)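 2 mM 3-O-ethylmorphine was N-demethylated for 10 min at 37 °C by male CD rat liver microsomes (1 mg protein/mL) with an NADPH-generating system, with 0, 20, 200 or 2000 μM added decyl or dodecyl analogue. Formaldehyde was read colorimetrically at 412 nm. Rate is nmol/min/mg protein, from triplicate incubations.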

[9] = Maximum optimal dose expressed as OD max X 10e-(2/3) mg; ND = no detectable binding spectra.; procedure, shortened: as §1
[10] = Rate of ethylmorphine N-demethylase in the presence of various concentrations (uM) at 200 uM concentration.; procedure, shortened: as §4
[11] = Rate of ethylmorphine N-demethylase in the presence of various concentrations (uM) at 20 uM concentration.; procedure, shortened: as §4
[12] = Rate of ethylmorphine N-demethylase in the presence of various concentrations (uM) at 2000 uM concentration.; procedure, shortened: as §4

## CCCCCOc1ccc2c3c1OC1C(O)C=CC4C(C2)N(C)CCC341.Cl (configuration not stated)
[1]
  OD max: 2 mg
[2]
  Kd: 14.6 µM

## CCOc1ccc2c3c1OC1C(O)C=CC4C(C2)N(C)CCC341.Cl (configuration not stated)
[3]
  Vmax: 9.31 nM/min
[1]
  OD max: 1.9 mg
[4]
  Km: 55 µM
[2]
  Kd: 29.1 µM
[5]
  Km: 245 µM
[6]
  Vmax: 1.86 nM/min

## CCCOc1ccc2c3c1OC1C(O)C=CC4C(C2)N(C)CCC341.Cl (configuration not stated)
[1]
  OD max: 1.8 mg
[2]
  Kd: 28.4 µM

## CCCCOc1ccc2c3c1OC1C(O)C=CC4C(C2)N(C)CCC341.Cl (configuration not stated)
[1]
  OD max: 2.06 mg
[2]
  Kd: 18.1 µM

## CCCCCCCCCCCCOc1ccc2c3c1OC1C(O)C=CC4C(C2)N(C)CCC341.Cl (configuration not stated)
[7]
  Ks: No detectable binding spectra
[8]
  Rate: 8.92 nM/min
[9]
  OD max: No detectable binding spectra
[10]
  Rate: 8.98 nM/min
[11]
  Rate: 8.81 nM/min
[12]
  Rate: 9.06 nM/min

## CCCCCCCCOc1ccc2c3c1OC1C(O)C=CC4C(C2)N(C)CCC341.Cl (configuration not stated)
[3]
  Vmax: 1.98 nM/min
[1]
  OD max: 2.1 mg
[4]
  Km: 125 µM
[2]
  Kd: 8.8 µM
[5]
  Km: 67 µM
[6]
  Vmax: 3.57 nM/min

## CCCCCCOc1ccc2c3c1OC1C(O)C=CC4C(C2)N(C)CCC341.Cl (configuration not stated)
[1]
  OD max: 1.9 mg
[2]
  Kd: 12.8 µM

## CCCCCCCCCCOc1ccc2c3c1OC1C(O)C=CC4C(C2)N(C)CCC341.Cl (configuration not stated)
[7]
  Ks: No detectable binding spectra
[8]
  Rate: 9.11 nM/min
[9]
  OD max: No detectable binding spectra
[10]
  Rate: 9.12 nM/min
[11]
  Rate: 8.92 nM/min
[12]
  Rate: 9.22 nM/min

## CCCCCCCCCOc1ccc2c3c1OC1C(O)C=CC4C(C2)N(C)CCC341.Cl (configuration not stated)
[1]
  OD max: 2.15 mg
[2]
  Kd: 7.6 µM

## CCCCCCCOc1ccc2c3c1OC1C(O)C=CC4C(C2)N(C)CCC341.Cl (configuration not stated)
[1]
  OD max: 1.8 mg
[2]
  Kd: 11.4 µM

## COc1ccc2c3c1O[C@H]1[C@@H](O)C=C[C@H]4[C@@H](C2)N(C)CC[C@@]341.O=S(=O)(O)O
[1]
  OD max: 1.85 mg

— ChEMBL document CHEMBL1122317, “Role of substrate lipophilicity on the N-demethylation and type I binding of 3-O-alkylmorphine analogues” (J Med Chem, 1983)
